Test results reported in PMC3502708 (Journal of molecular biology, 2012).
pKd: −log10 of the molar value. Each block holds one compound with its values, some of them ahead of it.

Legend:
MORF PHD1/2 fingers [1] = biological target: T1, MORF PHD1/2 fingers (Homo sapiens, UniProt Q8WYB5); assay: NMR titration; assay type: binding; settings: for Chemical shift changes / binding of MORF PHD1/2 by NMR (in words): 0.1 mM 15N-labeled PHD1/2, 298K
T1 sequence (Q8WYB5 211-329): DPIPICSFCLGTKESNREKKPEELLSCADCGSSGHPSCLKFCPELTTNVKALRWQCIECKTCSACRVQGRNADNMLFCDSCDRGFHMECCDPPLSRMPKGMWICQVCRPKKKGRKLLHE

[2] = tested on: endogenous H3K14ac / histone H3 in HEK293 cells; assay type: cell-based; settings: TSA 3 μM, 6 h prior to harvesting, Flag-N-MORF IP
Summary of the method: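 HEK293 cells were seeded at 300,000 per 6 cm dish and lipofection-transfected with Flag-tagged MORF N-terminal constructs (aa 1–352, or aa 1–215 lacking PHD1/2). After about 48 h, cells were lysed in buffer with 150 mM KCl and immunoprecipitated on anti-Flag M2 agarose. Beads were washed extensively and eluted in 50 mM phosphoric acid. Blots were probed with anti-Flag, anti-H3K14ac and anti-H3. Where indicated, TSA (3 μM) was added to the medium 6 h before harvest.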

MOZ PHD1/2 fingers = MOZ PHD1/2 fingers (Homo sapiens, UniProt Q92794); assay: Tryptophan fluorescence binding, MOZ PHD1/2; settings: as seen in NMR and fluorescence assays
MOZ PHD1/2 fingers, sequence (Q92794 207-318): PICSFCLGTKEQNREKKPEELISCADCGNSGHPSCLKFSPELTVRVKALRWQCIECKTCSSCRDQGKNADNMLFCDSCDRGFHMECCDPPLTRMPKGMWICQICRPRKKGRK

ING5 PHD finger = settings: ref [13]; cited from earlier work
MORF PHD1/2 fingers [3] = biological target: T1, MORF PHD1/2 fingers; assay: Tryptophan fluorescence binding, MORF PHD1/2; settings: 25 °C, H3un vs acetylated peptides
[4] = biological target: double PHD fingers of DPF3; settings: read-out: Kd, double PHD fingers of DPF3; ref [31]; cited from earlier work

Compound: C[C@H](N)C(=O)N[C@@H](CCCNC(=N)N)C(=O)N[C@H](C(=O)N[C@@H](CCCC[N+](C)(C)C)C(=O)N[C@@H](CCC(N)=O)C(=O)N[C@H](C(=O)N[C@@H](C)C(=O)N[C@@H](CCCNC(=N)N)C(=O)N[C@@H](CCCCN)C(=O)N[C@@H](CO)C(=O)N[C@H](C(=O)NCC(=O)O)[C@@H](C)O)[C@@H](C)O)[C@@H](C)O [H3K4me3]
Chemical shift changes / binding of MORF PHD1/2 by NMR (in words) (MORF PHD1/2 fingers [1]; 1H,15N HSQC titration): small changes in the NMR spectra of PHD1/2
Affinity of MORF PHD1/2 relative to H3un or H3K9ac (MORF PHD1/2 fingers [1]; NMR titration, 298K): three orders of magnitude lower than affinity of this protein toward H3un or H3K9ac

Compound: CC(=O)NCCCC[C@H](N)C(=O)O [acetylated lysine amino acid, reference compound]
Chemical shift changes / binding of MORF PHD1/2 by NMR (in words) (MORF PHD1/2 fingers [1]; 1H,15N HSQC titration): lack of any significant resonance perturbations

Compound: CC(/C=C/C(=O)NO)=C\[C@@H](C)C(=O)c1ccc(N(C)C)cc1 [trichostatin A (TSA), trichostatin A, reference compound]
Effect on association of N-MORF with histone H3 [2]: enhanced the association of N-MORF with histone H3

Chemical shift changes of MORF PHD1/2 with 5-fold excess of peptide (in words) (MORF PHD1/2 fingers [1]; 1H,15N HSQC, 298K, 5-fold excess of H3 (3–10)): no changes in the NMR spectra of PHD1/2
Compound: H3 (3–10): peptide comprising amino acids Thr3-Ser10 but missing Ala1 and Arg2 (TKQTARKS)

Chemical shift changes / binding of MORF PHD1/2 by NMR (in words) (MORF PHD1/2 fingers [1]; 1H,15N HSQC titration): induced similar resonance perturbations
Compound: H3 peptide (amino acids 1–20): longer unmodified H3 peptide (amino acids 1–20)

Binding of MORF PHD1/2 by NMR, short peptide (in words) (MORF PHD1/2 fingers [1]; 1H,15N HSQC titration, 298K, short peptide, amino acids 1–12): Substantial chemical shift changes
Affinity of MOZ PHD1/2 relative to H3K14ac and H3K9ac (MOZ PHD1/2 fingers): two to three fold weaker
Affinity of MORF PHD1/2 relative to H3K9ac and H3K14ac (MORF PHD1/2 fingers [3]): two to three fold weaker
Compound: H3un: peptide corresponding to amino acids 1–12 of unmodified histone H3 (NMR); length for fluorescence not printed
Binding to ING5 PHD finger (in words) (ING5 PHD finger): does not associate with H3un
pKd [4]: 5.70

Compound: H4 peptide (residues 1–23): H4 peptide (residues 1–23) [reference compound]
Chemical shift changes / binding of MORF PHD1/2 by NMR (in words) (MORF PHD1/2 fingers [1]; 1H,15N HSQC titration): unable to trigger chemical shift changes in MORF PHD1/2
